Legend:
[1] = species: Mus musculus; assay: In vitro inhibition of bone resorption tested in mouse calvarial resorption assay by measuring release of 45Ca from labelled bones; expressed as logit inhibition response; format: functional
Procedure, shortened: (§1)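 Mouse calvarial pieces prelabelled with 45Ca, cultured 72 h with PTH (10 nmol/l) plus ester at 100 μmol/l. Calcium release was measured and expressed as percent of control, the control being PTH-stimulated bones without bisphosphonate.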

[2] = system: Rattus norvegicus; assay: In vivo inhibition of bone resorption tested in rat resorption assay measured at dose of 150 umol/kg after iv administration, expressed as log
[3] = species: Rattus norvegicus; assay: Bioavailability of compound was determined from urinary excretion data in rat, expressed as log; format: ADME, organism-based, Urine; settings: in vivo
Procedure, shortened: (§2)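 Sprague-Dawley male rats given clodronate esters at 100 μmol/kg orally and intravenously, three animals per dose level and route. Unchanged drug was measured by capillary GC with nitrogen-phosphorus detection. F = (cumulative oral urinary amount × iv dose)/(cumulative iv urinary amount × oral dose).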

[4] = system: Rattus norvegicus; assay: In vivo inhibition of bone resorption tested in rat resorption assay measured at dose of 150 umol/kg after iv administration
[5] = Bioavailability in rat as ratio of unchanged drug excreted in the urine after p.o dosing to that following i.v. administration; format: ADME, organism-based; settings: po; procedure, shortened: as §2
[6] = species: Mus musculus; assay: In vitro inhibition of bone resorption tested in mouse calvarial resorption assay by measuring release of 45Ca from labelled bones; expressed as logit inhibition resorption; format: functional; procedure, shortened: as §1
[7] = Partition coefficient (logP); format: physicochemical; settings: octanol/water
Procedure, shortened: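 Shake-flask partition: 200 mg ester dissolved in 4 mL pH 7.4 phosphate buffer or 1-octanol (each saturated with the other), the opposite phase (4 mL) added, shaken 1 h, left overnight, then centrifuged. Both phases were assayed by capillary GC with nitrogen-phosphorus detection.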

[8] = species: Mus musculus; assay: In vitro inhibition of bone resorption tested in mouse calvarial resorption assay by measuring release of 45Ca from labelled bones; format: functional; design: concentration or dose not given beside the values; procedure, shortened: as §1

SMILES	Logit_p(conc) [1]	Log 1/delta/Ca [2]	Logit bioavailability [3]	Delta Ca [4]	bioavailability [5]	Inhibition [6]	logP [7]	Inhibition [8]	Logit_p(conc) [6]	logP ([7]; read-out: logP)
CCOP(=O)(O)C(Cl)(Cl)P(=O)(O)O	3.26	3.11	3.79	0.77 mM	37.9%	15.4%	-5.44	–	–	–
CCCCCCOP(=O)(O)C(Cl)(Cl)P(=O)(OCCCCCC)OCCCCCC	–	–	–	–	–	–	–	58%	4.31	4.89
CCCCCCOP(=O)(O)C(Cl)(Cl)P(=O)(O)OCCCCCC	–	2.84	3.65	1.43 mM	31%	–	–	20.5%	3.41	-0.64
CCCCCCOP(=O)(OCCCCCC)C(Cl)(Cl)P(=O)(O)O	–	3.03	2.91	0.93 mM	7.6%	–	–	15.1%	3.25	-0.15
CCCCCCOP(=O)(O)C(Cl)(Cl)P(=O)(O)O	–	–	3.4	–	17.9%	–	–	21.1%	3.42	-2.75
CC(C)OP(=O)(O)C(Cl)(Cl)P(=O)(O)OC(C)C	–	2.96	2.3	1.09 mM	1.9%	–	–	8%	2.93	-2.96
CCOP(=O)(O)C(Cl)(Cl)P(=O)(OCC)OCC	–	3.15	2.88	0.7 mM	7%	–	–	14.7%	3.23	-2.37
CCOP(=O)(O)C(Cl)(Cl)P(=O)(O)OCC	–	2.98	3.71	1.05 mM	34%	–	–	12.3%	3.15	-3.96
CC(C)OP(=O)(O)C(Cl)(Cl)P(=O)(OC(C)C)OC(C)C	–	2.82	2.28	1.51 mM	1.9%	–	–	7.4%	2.9	-0.95
CC(C)OP(=O)(OC(C)C)C(Cl)(Cl)P(=O)(O)O	–	2.9	3.19	1.25 mM	13.6%	–	–	0.8%	1.3	-3.56
CC(C)OP(=O)(O)C(Cl)(Cl)P(=O)(O)O	–	2.9	2.57	1.27 mM	3.6%	–	–	11.8%	3.12	-3.24
CC(C)OP(=O)(OC(C)C)C(Cl)(Cl)P(=O)(OC(C)C)OC(C)C	–	2.81	3.67	1.54 mM	32.1%	–	–	17.5%	3.32	2.89
CCOP(=O)(OCC)C(Cl)(Cl)P(=O)(OCC)OCC	–	2.81	2.72	1.52 mM	5%	–	–	18.8%	3.36	1.31

Reference: ChEMBL document CHEMBL1125601, “Comparative molecular field analysis of some clodronic acid esters” (J Med Chem, 1991)
